Reference: ChEMBL document CHEMBL1142162, “Synergistic interactions of the antiretroviral protease inhibitors saquinavir and ritonavir with chloroquine and mefloquine against Plasmodium falciparum in vitro” (Antimicrob Agents Chemother, 2007)
Calls of active or inactive are those of the source. The rule behind the calls is not given here.

Key:
Type in all cases: functional, organism-based
[1] = system: Plasmodium falciparum; experiment: Antimalarial activity against Plasmodium falciparum Dd2
Summary of the method: (§1)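 P. falciparum clones kept in modified candle jars; triplicate wells holding 100 µl culture (2% hematocrit, 1% parasitemia) plus 100 µl drug dilution or control. Growth read by tritiated hypoxanthine incorporation, media and vehicle controls on each plate. Experiments repeated at least twice; EC50 derived from pooled data of all experiments.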

[2] = system: Plasmodium falciparum; experiment: Antimalarial activity against Plasmodium falciparum FAC8; summary of the method: as §1
[3] = system: Plasmodium falciparum; experiment: Antimalarial activity against Plasmodium falciparum D10; summary of the method: as §1

Row | Structure (SMILES) | EC50 [1] | EC50 [2] | EC50 [3] | Activity [1]
1 | CC(C)C[C@H](NC(=O)[C@H]1O[C@@H]1C(=O)O)C(=O)NCCCCN=C(N)N [E-64] | 2.9 µM | – | – | –
2 | O[C@@H](c1cc(C(F)(F)F)nc2c(C(F)(F)F)cccc12)[C@H]1CCCCN1 [MEFLOQUINE] | 0.06 µM | 0.023 µM | 0.064 µM | –
3 | CC(C)(C)NC(=O)[C@@H]1C[C@@H]2CCCC[C@@H]2CN1C[C@@H](O)[C@H](Cc1ccccc1)NC(=O)[C@H](CC(N)=O)NC(=O)c1ccc2ccccc2n1 [SAQUINAVIR] | 0.96 µM | – | 5.5 µM | –
4 | CC(C)c1nc(CN(C)C(=O)N[C@H](C(=O)N[C@@H](Cc2ccccc2)C[C@H](O)[C@H](Cc2ccccc2)NC(=O)OCc2cncs2)C(C)C)cs1 [RITONAVIR] | 0.85 µM | 7 µM | 1.1 µM | –
5 | CC(C)CC(=O)N[C@H](C(=O)N[C@H](C(=O)N[C@@H](CC(C)C)[C@@H](O)CC(=O)N[C@@H](C)C(=O)N[C@@H](CC(C)C)[C@@H](O)CC(=O)O)C(C)C)C(C)C [PEPSTATIN] | – | – | 14 µM | inactive
6 | CC(C)C[C@H](NC(=O)[C@@H](O)[C@H](N)Cc1ccccc1)C(=O)O [UBENIMEX] | 5.1 µM | – | – | –
7 | CCN(CC)CCCC(C)Nc1ccnc2cc(Cl)ccc12 (stereo not drawn) [CHLOROQUINE] | 0.055 µM | – | – | –
